Data reported in PMC12278411 (Acta Pharmaceutica Sinica. B, 2025).

Experiments:
[1] = test system: APAP-induced ALI (650 mg/kg APAP); test: Survival period in APAP-induced acute liver injury; type: in vivo, C57BL/6 mice; details: APAP 650 mg/kg, 96 h observation
In short: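 Male C57BL/6 mice (24–25 g), fasted 16 h with free water, randomised 10 per group. APAP 650 mg/kg i.p., immediately followed by oral test compound (5, 10 or 20 mg/kg; reference groups NAC 30 mg/kg or a RIPK2 inhibitor 10 mg/kg). A second dose was given 12 h after induction. Saline controls included. Survival followed over 96 h.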

[2] = Pharmacokinetic study in mice, i.v. and p.o.; type: in vivo; details: BALB/c, mouse, plasma, 10 mg/kg
RIPK1 = target: T1, RIPK1 (Homo sapiens, UniProt Q13546); test: RIPK1 kinase assay; type: biochemical
T1 sequence (Q13546 1-671): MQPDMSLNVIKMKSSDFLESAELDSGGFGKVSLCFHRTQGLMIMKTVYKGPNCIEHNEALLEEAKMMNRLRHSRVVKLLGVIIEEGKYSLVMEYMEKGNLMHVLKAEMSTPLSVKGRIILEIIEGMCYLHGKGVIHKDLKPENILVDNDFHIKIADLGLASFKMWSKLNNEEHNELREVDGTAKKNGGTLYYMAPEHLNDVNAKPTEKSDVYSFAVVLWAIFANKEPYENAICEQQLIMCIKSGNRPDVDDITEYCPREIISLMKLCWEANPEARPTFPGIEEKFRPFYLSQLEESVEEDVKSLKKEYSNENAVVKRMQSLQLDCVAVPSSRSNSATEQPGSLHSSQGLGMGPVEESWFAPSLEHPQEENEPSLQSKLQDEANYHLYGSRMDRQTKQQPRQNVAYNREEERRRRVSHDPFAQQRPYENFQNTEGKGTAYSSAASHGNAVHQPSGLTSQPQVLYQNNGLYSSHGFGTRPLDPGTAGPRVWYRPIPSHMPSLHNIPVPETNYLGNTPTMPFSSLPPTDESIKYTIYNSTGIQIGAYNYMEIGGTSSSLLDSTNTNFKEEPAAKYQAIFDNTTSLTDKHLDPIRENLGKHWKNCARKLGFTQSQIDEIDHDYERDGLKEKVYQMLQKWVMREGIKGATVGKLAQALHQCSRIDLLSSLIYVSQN

RIPK2 (h) = RIPK2 (h) (Homo sapiens, UniProt O43353); test: RIPK2 kinase assay; type: biochemical
[3] = Plasma exposure test, oral 10 mg/kg; type: in vivo; details: 10 mg/kg p.o., BALB/c mice
In short: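 Test compound in saline with 2.5% DMSO, given orally at 10 mg/kg to BALB/c mice (20–22 g), n = 3. Blood drawn at 0.5, 2 and 6 h after dosing, centrifuged to obtain plasma. Proteins precipitated with acetonitrile containing SAHA internal standard, centrifuged again; supernatant concentrations quantified by LC–MS/MS.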

[4] = Metabolic stability assay in human liver microsome; type: in vitro ADME

Chain of RIPK2 (h) (O43353 whole entry): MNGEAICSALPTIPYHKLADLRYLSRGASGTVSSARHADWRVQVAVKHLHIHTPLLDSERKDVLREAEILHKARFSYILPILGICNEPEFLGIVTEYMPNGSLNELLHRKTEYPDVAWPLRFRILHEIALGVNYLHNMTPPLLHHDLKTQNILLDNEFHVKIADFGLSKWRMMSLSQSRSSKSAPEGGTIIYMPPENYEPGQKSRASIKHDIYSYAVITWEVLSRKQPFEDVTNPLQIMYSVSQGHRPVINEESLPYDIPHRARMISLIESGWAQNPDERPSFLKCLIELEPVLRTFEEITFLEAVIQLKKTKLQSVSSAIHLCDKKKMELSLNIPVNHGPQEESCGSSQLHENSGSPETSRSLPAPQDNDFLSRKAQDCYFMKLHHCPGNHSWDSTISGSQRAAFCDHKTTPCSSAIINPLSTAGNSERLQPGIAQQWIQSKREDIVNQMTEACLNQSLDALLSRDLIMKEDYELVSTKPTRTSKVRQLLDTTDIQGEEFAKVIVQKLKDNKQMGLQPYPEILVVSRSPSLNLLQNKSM

SMILES | survival of mice [1] | AUC(0-t) ([2]; iv) | Cmax ([2]; iv) | Vd ([2]; iv) | clearance ([2]; iv) | half-life ([2]; iv) | AUC(0-t) ([2]; po) | Cmax ([2]; po) | bioavailability ([2]; po) | half-life ([2]; po) | IC50 (RIPK1) | IC50 (RIPK2 (h)) | Plasma concentration 0.5 h ([3]; 0.5 h) | Plasma concentration 2 h ([3]; 2 h) | Plasma concentration 6 h ([3]; 6 h) | RIPK1 Percentage%@1 μmol/L (RIPK1; active RIPK1 activity relative to control, 1 μmol/L) | CL ([4]; human liver microsomes, 1 μmol/L) | half-life at 1 μmol/L ([4]; human, pooled liver microsomes)
CC(C)(C)S(=O)(=O)c1cc2c(Nc3ccc4scnc4c3)ncnc2cc1OCCOP(=O)(O)O [GSK2983559, 2-((4-(benzo[d]thiazol-5-ylamino)-6-(tert-butylsulfonyl)quinazolin-7-yl)oxy)ethyl dihydrogen phosphate] | significantly prolong the survival | 3780 ± 255 ng·h/mL | 5680 ± 521 ng/mL | 9.46 ± 4.13 L/kg | 44.3 mL/min/kg | 2.42 ± 0.86 h | 3120 ± 1060 ng·h/mL | 2620 ± 413 ng/mL | 82.7% | 2.74 ± 0.25 h | > 30000 nM | 7 nM | 1154 ± 125 ng/mL | 145 ± 42 ng/mL | 21 ± 11 ng/mL |  |  | 
CC(=O)N[C@@H](CS)C(=O)O [NAC, N-acetylcysteine] | only deferred the time of mortality |  |  |  |  |  |  |  |  |  |  |  |  |  |  |  |  | 
Fc1cc2scnc2cc1Nc1ncnc2sc(C3=CCNCC3)cc12 [RP1, N-(6-fluorobenzo[d]thiazol-5-yl)-6-(1,2,3,6-tetrahydropyridin-4-yl)thieno[2,3-d]pyrimidin-4-amine] |  |  |  |  |  |  |  |  |  |  |  | 9 nM |  |  |  | 99 ± 2% | <12 mL/min/g·protein | > 2 h
